Source: article PMC11577639 (Journal of medicinal chemistry, 2024)
Where two headings read alike, the source gives them in different places. Blank lines part the entries; values can stand above or below the compound they belong to.

Assays:
[1] = SH-SY5Y cytotoxicity assay; assay type: cell-based, human; settings: human, SH-SY5Y neuroblastoma cells
[2] = tested on: Human neuronal SH-SY5Y cells (ATCC CRL-2266); experiment: SH-SY5Y cytotoxicity assay; assay type: cell-based; settings: Table 3; SH-SY5Y CC50 / Nf69 EC50
[3] = BBB parallel artificial membrane permeation assay; assay type: in vitro ADME; settings: for BBB PAMPA CNS class: classified against positive and negative controls
Outline: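 Porcine polar brain lipid in dodecane coated on filter membrane. Test compound from DMSO stock diluted in PBS pH 7.4 in donor wells, PBS acceptor, room temperature incubation. Donor and filter-well concentrations measured by HPLC. Verapamil, clonidine, hydrocortisone and theophylline as […]. Pe > 15 nm/s scored CNS+, ≤ 15 CNS-.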

Mouse plasma stability = assay type: in vitro ADME; settings: male, CD-1, mouse
Outline: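 Test compound added from DMSO stock to CD-1 mouse plasma (EDTA-K2, ≥20 male donors). Incubated at 37 °C for 0, 10, 30, 60 or 120 min. Protein precipitated with tolbutamide and labetalol in acetonitrile, then shaken and centrifuged. Supernatant diluted in water and analysed by LCMS with internal standard. Enalapril maleate, bisacodyl and procaine HCl as controls.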

Plasma protein binding = assay type: in vitro ADME; settings: CD-1 mouse
Outline: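 96-well equilibrium dialysis against CD-1 male mouse plasma (EDTA-K2), test compound on donor side in triplicate, dialysis buffer on receiver side. Incubated 4 h at 37 °C, 5% CO2, slow shaking. Both sides sampled, diluted in acetonitrile containing tolbutamide, labetalol, metformin and internal standard, centrifuged and analysed by LC-MS/MS. Warfarin as positive control.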

Mouse pharmacokinetics = assay type: in vivo, female CD-1 mice; settings: female, CD-1, mouse, plasma, iv, 11 mg/kg
Outline: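 Female CD-1 mice, n = 3/group. First study: single IV 11.1 mg/kg or PO 10.7 mg/kg (fasted), 10% NMP/20% cremophor EL/70% water, plasma at 0.5, 2, 4, 8, 12 h, brain homogenised in MeOH/PBS at 12 h. Second: fasted, IP 44 mg/kg suspension in 10% DMSO/30% cremophor EL/60% water, plasma at 2 and 4 h. LC-MS/MS, verapamil internal standard. LLOQ 1 ng/mL plasma, 10 ng/g brain.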

[4] = tested on: N. fowleri (Nf69 strain, ATCC 30215) trophozoites; experiment: N. fowleri Nf69 dose-response growth inhibition; assay type: cell-based, Naegleria fowleri

SMILES: CN1CCC[C@H]2c3nc4cc(Cl)c(Cl)cc4c(=O)n3CC[C@@H]21 [trans-21b-ent-2, (4aS,13bR)-10,11-Dichloro-4-methyl-1,2,3,4,4a,5,6,13b-octahydro-8H-[1,6]naphthyridino[5,6-b]quinazolin-8-one]
CC50 at 72 h [1]: > 20 µM | SI (selectivity index, CC50/EC50) [2]: >7.7

SMILES: CN1CCC[C@@H]2c3nc4cc(Cl)c(Cl)cc4c(=O)n3CC[C@H]21 (racemic) [±−21b, (±)-(4aR,13bS)-10,11-Dichloro-4-methyl-1,2,3,4,4a,5,6,13b-octahydro-8H-[1,6]naphthyridino[5,6-b]quinazolin-8-one]
SI (selectivity index, CC50/EC50) [2]: >100

SMILES: COc1cc2nc3n(c(=O)c2cc1Cl)CC[C@@H]1[C@@H]3CCCN1CC(C)C (single isomer, unassigned) [trans-62b-ent-1]
SI (selectivity index, CC50/EC50) [2]: >32.3

SMILES: CN1CCC[C@@H]2c3nc4ccc(Cl)cc4c(=O)n3CC[C@H]21 (single isomer, unassigned) [trans-16b-ent-1]
SI (selectivity index, CC50/EC50) [2]: >71.4

SMILES: CN1CCC[C@@H]2c3nc4ccc(Cl)cc4c(=O)n3CC[C@H]21 (racemic) [±−16b]
SI (selectivity index, CC50/EC50) [2]: >20.0

SMILES: CN1CCC[C@@H]2c3nc4ccc(C(F)(F)F)cc4c(=O)n3CC[C@H]21 (single isomer, unassigned) [trans-15b-ent-1]
SI (selectivity index, CC50/EC50) [2]: >80.0

BBB PAMPA CNS class [3]: CNS+ (Pe > 15 nm/s = CNS+) | half-life (Mouse plasma stability): > 4.82 h | plasma protein binding (Plasma protein binding): 74% bound | clearance at 12 h (Mouse pharmacokinetics): 40.8 ± 7.6 mL/min/kg
SMILES: COc1cc2nc3n(c(=O)c2cc1Cl)CC[C@H]1[C@H]3CCCN1CC1COC1 (single isomer, unassigned) [trans-57b-ent-2]

EC50 ([4]; Naegleria fowleri, ATCC30215): 35.7 ± 9.1 µM
SMILES: CCCCCCCCCCCCCCCCOP(=O)([O-])OCC[N+](C)(C)C [miltefosine, reference compound]

SMILES: CN1CCC[C@H]2c3nc4ccc(Cl)cc4c(=O)n3CC[C@@H]21 [trans-16b-ent-2, (4aS,13bR)-10-Chloro-4-methyl-1,2,3,4,4a,5,6,13b-octahydro-8H-[1,6]naphthyridino[5,6-b]quinazolin-8-one]
CC50 at 72 h [1]: > 20 µM | SI (selectivity index, CC50/EC50) [2]: >5.0

SMILES: CN1CC[C@H]2c3nc4ccc(Cl)cc4c(=O)n3CC[C@H]21 (racemic) [31a, (±)-(3aR,12bR)-9-Chloro-3-methyl-2,3,3a,4,5,12b-hexahydropyrrolo[3′,2′:3,4]pyrido[2,1-b]quinazolin-7(1H)-one]
EC50 ([4]; read-out: EC50, N. fowleri Nf69, tested up to 10 μM): > 10 µM

SMILES: CN1CCC[C@@H]2c3nc4ccc(C(F)(F)F)cc4c(=O)n3CC[C@H]21 (racemic) [±−15b, (±)-(4aR,13bS)-4-Methyl-10-(trifluoromethyl)-1,2,3,4,4a,5,6,13b-octahydro-8H-[1,6]naphthyridino[5,6-b]-quinazolin-8-one]
SI (selectivity index, CC50/EC50) [2]: >18.2

SMILES: CN1CCC[C@H]2c3nc4ccc(C(F)(F)F)cc4c(=O)n3CC[C@@H]21 [trans-15b-ent-2, (4aS,13bR)-4-Methyl-10-(trifluoromethyl)-1,2,3,4,4a,5,6,13b-octahydro-8H-[1,6]naphthyridino[5,6-b]quinazolin-8-one]
CC50 at 72 h [1]: > 20 µM | SI (selectivity index, CC50/EC50) [2]: >4.7

BBB PAMPA, Peavg ([3]; averaged data from duplicate runs, 4 h): 18.2 ×10⁻⁶ cm/s | BBB PAMPA CNS class [3]: CNS+ (Pe > 15 nm/s = CNS+) | plasma protein binding (Plasma protein binding): 74% bound
SMILES: COc1cc2nc3n(c(=O)c2cc1Cl)CC[C@@H]1[C@@H]3CCCN1CC1COC1 [trans-57b-ent-1, (4aR,13bS)-10-Chloro-11-methoxy-4-(oxetan-3-ylmethyl)-1,2,3,4,4a,5,6,13b-octahydro-8H-[1,6]naphthyridino[5,6-b]-quinazolin-8-one]
SI (selectivity index, CC50/EC50) [2]: >40.8
